{"source": "ChEMBL document CHEMBL4354843", "about": "“Structure-Based Design of a Potent and Selective Covalent Inhibitor for SRC Kinase That Targets a P-Loop Cysteine” (J Med Chem, 2020)", "key": {"[1]": {"molecular_target": "Phosphatidylinositol 4,5-bisphosphate 3-kinase catalytic subunit beta isoform (Homo sapiens) (UniProt P42338)", "assay": "Binding affinity to wild-type human partial length PIK3CB (P118 to S1070 residues) expressed in mammalian expression system assessed as residual binding level at 1 uM by Kinomescan method relative to control"}, "[2]": {"molecular_target": "Ephrin type-A receptor 8 (Homo sapiens) (UniProt P29322)", "assay": "Binding affinity to wild-type human partial length EPHA8 (Q608 to C920 residues) expressed in bacterial expression system assessed as residual binding level at 1 uM by Kinomescan method relative to control", "procedure,_shortened": "(§1)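 Active-site-directed competition binding panel of 468 kinases (KinomeScan), compound at 1 μM. The read-out is kinase remaining bound, given as a percentage of the DMSO control. […]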"}, "[3]": {"test_system": "Receptor-type tyrosine-protein kinase FLT3 (Homo sapiens), P36888 [UNDEFINED MUTATION]", "sequence (P36888 whole entry, looked up, change not shown)": "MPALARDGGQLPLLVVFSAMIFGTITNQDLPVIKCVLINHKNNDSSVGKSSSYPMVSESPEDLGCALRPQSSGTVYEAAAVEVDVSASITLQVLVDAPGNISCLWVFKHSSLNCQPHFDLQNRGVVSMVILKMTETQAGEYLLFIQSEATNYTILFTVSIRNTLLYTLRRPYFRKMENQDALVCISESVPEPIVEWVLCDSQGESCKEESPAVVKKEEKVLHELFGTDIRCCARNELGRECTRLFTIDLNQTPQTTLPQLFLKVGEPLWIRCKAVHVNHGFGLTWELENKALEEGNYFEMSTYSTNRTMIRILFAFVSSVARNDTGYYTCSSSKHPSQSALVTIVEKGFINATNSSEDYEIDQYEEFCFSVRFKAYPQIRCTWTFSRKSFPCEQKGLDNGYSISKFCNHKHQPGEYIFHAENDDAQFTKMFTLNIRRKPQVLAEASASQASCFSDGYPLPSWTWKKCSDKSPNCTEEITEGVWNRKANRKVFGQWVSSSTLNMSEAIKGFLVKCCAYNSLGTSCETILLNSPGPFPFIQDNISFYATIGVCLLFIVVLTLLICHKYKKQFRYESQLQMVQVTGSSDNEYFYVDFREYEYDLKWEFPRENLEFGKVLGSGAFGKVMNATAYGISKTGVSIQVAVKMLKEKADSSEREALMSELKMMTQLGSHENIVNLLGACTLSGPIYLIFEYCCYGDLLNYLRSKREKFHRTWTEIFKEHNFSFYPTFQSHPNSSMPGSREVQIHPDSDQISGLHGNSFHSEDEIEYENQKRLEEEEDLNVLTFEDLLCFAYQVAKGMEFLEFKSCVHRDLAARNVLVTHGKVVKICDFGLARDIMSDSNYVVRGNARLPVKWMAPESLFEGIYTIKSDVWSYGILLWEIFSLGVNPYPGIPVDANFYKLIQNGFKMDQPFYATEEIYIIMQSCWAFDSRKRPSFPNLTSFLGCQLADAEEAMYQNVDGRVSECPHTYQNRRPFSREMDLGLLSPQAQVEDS", "assay": "Binding affinity to human partial length FLT3 ITD mutant expressed in bacterial expression system assessed as residual binding level at 1 uM by Kinomescan method relative to control", "procedure,_shortened": "(§2)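 KinomeScan active site-directed competition binding panel (468 kinases), compound tested at 1 μM. Result expressed as remaining kinase signal versus DMSO control (percent of control).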"}, "[4]": {"molecular_target": "Phosphatidylinositol 4-phosphate 3-kinase C2 domain-containing subunit beta (Homo sapiens) (UniProt O00750)", "assay": "Binding affinity to wild-type human partial length PIK3C2B (M1 to L1634 residues) expressed in mammalian expression system assessed as residual binding level at 1 uM by Kinomescan method relative to control"}, "[5]": {"molecular_target": "Non-receptor tyrosine-protein kinase TNK1 (Homo sapiens) (UniProt Q13470)", "assay": "Binding affinity to wild-type human full length TNK1 (M1 to P661 residues) expressed in bacterial expression system assessed as residual binding level at 1 uM by Kinomescan method relative to control", "procedure,_shortened": "(§3)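 KinomeScan, an active site-directed competition binding panel of 468 kinases. The test compound was at 1 μM. The readout is remaining kinase binding as a percentage of the DMSO control. Scores above 35% were treated as weak binding and not listed.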"}, "[6]": {"test_system": "Phosphatidylinositol 4,5-bisphosphate 3-kinase catalytic subunit alpha isoform (Homo sapiens), P42336 [I800L]", "sequence (P42336 whole entry I800L, the tested form may be a part, canonical isoform)": "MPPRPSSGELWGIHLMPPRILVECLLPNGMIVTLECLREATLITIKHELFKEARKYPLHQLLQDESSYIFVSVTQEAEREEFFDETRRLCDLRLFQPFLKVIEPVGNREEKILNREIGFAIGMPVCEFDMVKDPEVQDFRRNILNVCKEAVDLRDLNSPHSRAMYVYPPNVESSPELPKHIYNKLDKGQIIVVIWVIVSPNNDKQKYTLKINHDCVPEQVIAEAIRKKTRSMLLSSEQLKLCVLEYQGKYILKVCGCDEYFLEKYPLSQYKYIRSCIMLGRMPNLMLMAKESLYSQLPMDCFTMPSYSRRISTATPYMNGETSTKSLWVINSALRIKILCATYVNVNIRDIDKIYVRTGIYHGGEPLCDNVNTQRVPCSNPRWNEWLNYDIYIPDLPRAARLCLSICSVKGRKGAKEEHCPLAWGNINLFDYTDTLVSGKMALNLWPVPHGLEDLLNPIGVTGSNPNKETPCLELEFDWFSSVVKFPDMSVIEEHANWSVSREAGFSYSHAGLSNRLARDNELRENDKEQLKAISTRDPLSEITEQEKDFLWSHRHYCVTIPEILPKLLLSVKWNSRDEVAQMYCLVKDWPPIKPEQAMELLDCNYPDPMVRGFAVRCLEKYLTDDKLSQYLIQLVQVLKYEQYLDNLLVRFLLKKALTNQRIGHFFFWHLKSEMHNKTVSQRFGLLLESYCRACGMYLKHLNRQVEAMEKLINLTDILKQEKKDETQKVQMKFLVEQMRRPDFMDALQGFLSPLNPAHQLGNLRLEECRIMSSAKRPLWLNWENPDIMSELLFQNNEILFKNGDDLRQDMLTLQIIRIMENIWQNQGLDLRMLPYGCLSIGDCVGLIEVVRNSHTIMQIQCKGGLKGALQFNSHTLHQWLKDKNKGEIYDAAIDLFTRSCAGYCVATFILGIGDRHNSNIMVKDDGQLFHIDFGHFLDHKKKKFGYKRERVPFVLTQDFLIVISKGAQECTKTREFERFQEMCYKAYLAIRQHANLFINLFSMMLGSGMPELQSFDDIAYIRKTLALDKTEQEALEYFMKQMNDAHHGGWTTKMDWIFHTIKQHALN", "assay": "Binding affinity to human partial length PIK3CA I800L mutant (R108 to N1068 residues) expressed in mammalian expression system assessed as residual binding level at 1 uM by Kinomescan method relative to control", "procedure,_shortened": "as §2"}, "[7]": {"molecular_target": "Serine/threonine-protein kinase 32C (Homo sapiens) (UniProt Q86UX6)", "sequence (Q86UX6 whole entry, the tested form may be a part)": "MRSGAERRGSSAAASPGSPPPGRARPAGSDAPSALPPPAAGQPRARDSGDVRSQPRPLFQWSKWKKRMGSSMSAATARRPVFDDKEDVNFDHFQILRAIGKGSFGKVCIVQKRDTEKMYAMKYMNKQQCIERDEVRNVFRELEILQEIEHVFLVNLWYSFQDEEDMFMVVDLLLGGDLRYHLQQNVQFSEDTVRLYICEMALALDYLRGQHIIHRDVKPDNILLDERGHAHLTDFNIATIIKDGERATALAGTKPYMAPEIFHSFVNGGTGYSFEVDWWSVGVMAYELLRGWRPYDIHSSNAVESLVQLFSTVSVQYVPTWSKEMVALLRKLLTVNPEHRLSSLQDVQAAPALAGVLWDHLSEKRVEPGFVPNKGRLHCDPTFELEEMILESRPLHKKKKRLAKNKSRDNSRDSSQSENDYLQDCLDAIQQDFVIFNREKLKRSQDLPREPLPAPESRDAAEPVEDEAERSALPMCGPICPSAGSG", "assay": "Binding affinity to wild-type human partial length YANK3 (M68 to G486 residues) expressed in bacterial expression system assessed as residual binding level at 1 uM by Kinomescan method relative to control"}, "[8]": {"molecular_target": "Tyrosine-protein kinase Fyn (Homo sapiens) (UniProt P06241)", "assay": "Binding affinity to wild-type human partial length FYN (T243 to L534 residues) expressed in bacterial expression system assessed as residual binding level at 1 uM by Kinomescan method relative to control", "procedure,_shortened": "as §1"}, "[9]": {"molecular_target": "Dual specificity tyrosine-phosphorylation-regulated kinase 1A (Homo sapiens) (UniProt Q13627)", "assay": "Binding affinity to wild-type human partial length DYRK1A (H129 to S509 residues) expressed in mammalian expression system assessed as residual binding level at 1 uM by Kinomescan method relative to control"}, "[10]": {"molecular_target": "Mitogen-activated protein kinase; ERK1/ERK2 (Homo sapiens) (UniProt P27361+P28482)", "sequence (P27361 whole entry, looked up)": "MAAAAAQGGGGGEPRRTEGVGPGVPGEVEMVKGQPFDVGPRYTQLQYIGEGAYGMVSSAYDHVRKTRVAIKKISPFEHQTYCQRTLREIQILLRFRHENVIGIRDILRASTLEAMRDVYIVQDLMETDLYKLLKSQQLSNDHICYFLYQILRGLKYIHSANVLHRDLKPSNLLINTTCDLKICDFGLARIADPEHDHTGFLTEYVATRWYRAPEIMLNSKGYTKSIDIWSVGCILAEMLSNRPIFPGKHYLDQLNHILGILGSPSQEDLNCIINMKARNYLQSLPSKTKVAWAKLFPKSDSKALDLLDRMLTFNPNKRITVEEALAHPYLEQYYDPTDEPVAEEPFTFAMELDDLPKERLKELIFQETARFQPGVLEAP", "sequence (P28482 whole entry, looked up)": "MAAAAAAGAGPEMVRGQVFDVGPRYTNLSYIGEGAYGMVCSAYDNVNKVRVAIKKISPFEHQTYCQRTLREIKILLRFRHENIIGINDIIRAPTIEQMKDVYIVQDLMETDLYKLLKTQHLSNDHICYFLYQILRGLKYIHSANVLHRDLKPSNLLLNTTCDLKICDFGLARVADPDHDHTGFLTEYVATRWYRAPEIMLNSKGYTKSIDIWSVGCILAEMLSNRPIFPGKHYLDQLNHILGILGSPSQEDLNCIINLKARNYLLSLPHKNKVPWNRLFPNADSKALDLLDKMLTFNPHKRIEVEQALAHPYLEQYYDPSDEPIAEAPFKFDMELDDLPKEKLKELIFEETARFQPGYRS", "assay": "Inhibition of ERK1/2 in human NCI-H1975 cells assessed as blocking of ERK1/2 pulldown at 1 uM in presence of TL13-68 incubated for 2 hrs by Western blot analysis", "type": "cell-based", "procedure,_shortened": "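H1975 or HCC827 cells treated with 1 μM compound or DMSO for 2 h, rinsed twice in cold PBS, and lysed in M-PER with protease/phosphatase inhibitors. Lysate rocked overnight at 4 °C with 1 μM TL13-68, then streptavidin pulldown with five cold washes. Bound kinases detected by Western blot. Two independent experiments.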"}, "[11]": {"molecular_target": "Mitogen-activated protein kinase 8 (Homo sapiens) (UniProt P45983)", "assay": "Binding affinity to wild-type human full length JNK1 (M1 to Q384 residues) expressed in mammalian expression system assessed as residual binding level at 1 uM by Kinomescan method relative to control", "procedure,_shortened": "as §3"}, "[12]": {"molecular_target": "Mitogen-activated protein kinase kinase kinase 4 (Homo sapiens) (UniProt Q9Y6R4)", "sequence (Q9Y6R4 whole entry, the tested form may be a part)": "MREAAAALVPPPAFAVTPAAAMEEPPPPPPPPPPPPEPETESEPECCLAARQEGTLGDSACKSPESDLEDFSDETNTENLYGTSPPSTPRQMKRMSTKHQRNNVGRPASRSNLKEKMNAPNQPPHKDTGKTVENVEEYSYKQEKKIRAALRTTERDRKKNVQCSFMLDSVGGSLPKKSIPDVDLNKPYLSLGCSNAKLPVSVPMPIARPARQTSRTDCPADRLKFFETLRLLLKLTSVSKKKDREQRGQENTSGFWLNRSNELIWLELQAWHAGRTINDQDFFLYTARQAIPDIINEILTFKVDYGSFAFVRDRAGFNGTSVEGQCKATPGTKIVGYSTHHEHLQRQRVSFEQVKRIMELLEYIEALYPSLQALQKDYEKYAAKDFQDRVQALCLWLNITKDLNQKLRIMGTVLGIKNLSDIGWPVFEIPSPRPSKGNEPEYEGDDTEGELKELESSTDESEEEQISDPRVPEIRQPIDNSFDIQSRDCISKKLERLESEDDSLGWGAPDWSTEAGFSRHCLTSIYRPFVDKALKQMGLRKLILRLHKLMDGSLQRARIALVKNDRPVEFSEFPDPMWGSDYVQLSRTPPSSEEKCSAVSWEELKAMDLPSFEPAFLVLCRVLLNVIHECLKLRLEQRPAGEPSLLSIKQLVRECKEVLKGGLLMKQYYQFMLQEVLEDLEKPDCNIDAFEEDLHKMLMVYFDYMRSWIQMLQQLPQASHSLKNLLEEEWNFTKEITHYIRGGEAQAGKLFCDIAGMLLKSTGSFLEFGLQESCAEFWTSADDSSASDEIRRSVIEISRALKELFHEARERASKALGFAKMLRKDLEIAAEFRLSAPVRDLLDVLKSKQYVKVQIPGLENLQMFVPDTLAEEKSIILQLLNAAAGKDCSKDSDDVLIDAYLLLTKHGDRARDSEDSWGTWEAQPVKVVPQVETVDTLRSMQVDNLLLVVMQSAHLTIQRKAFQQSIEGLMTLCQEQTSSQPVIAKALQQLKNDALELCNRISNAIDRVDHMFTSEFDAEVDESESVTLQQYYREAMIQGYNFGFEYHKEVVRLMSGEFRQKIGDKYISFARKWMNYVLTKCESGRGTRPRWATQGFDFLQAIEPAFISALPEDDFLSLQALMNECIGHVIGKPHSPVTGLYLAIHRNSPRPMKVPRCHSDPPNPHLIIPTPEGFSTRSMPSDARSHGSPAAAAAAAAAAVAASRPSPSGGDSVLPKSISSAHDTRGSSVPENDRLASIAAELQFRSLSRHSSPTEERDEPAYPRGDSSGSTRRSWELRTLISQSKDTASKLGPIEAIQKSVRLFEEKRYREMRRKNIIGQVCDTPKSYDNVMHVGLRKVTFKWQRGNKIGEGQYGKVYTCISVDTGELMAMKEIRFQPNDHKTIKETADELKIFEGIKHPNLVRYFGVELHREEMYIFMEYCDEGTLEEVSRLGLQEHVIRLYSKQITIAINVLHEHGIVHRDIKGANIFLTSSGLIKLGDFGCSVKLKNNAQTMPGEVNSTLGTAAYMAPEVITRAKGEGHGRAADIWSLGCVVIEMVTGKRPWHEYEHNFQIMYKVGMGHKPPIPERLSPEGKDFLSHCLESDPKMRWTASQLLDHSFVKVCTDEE", "assay": "Binding affinity to wild-type human partial length MAP3K4 (G1319 to E1608 residues) expressed in bacterial expression system assessed as residual binding level at 1 uM by Kinomescan method relative to control"}, "[13]": {"molecular_target": "Serine/threonine-protein kinase TNNI3K (Homo sapiens) (UniProt Q59H18)", "assay": "Binding affinity to wild-type human full length TNNI3K (M1 to S835 residues) expressed in bacterial expression system assessed as residual binding level at 1 uM by Kinomescan method relative to control", "procedure,_shortened": "as §3"}, "[14]": {"molecular_target": "Serine/threonine-protein kinase OSR1 (Homo sapiens) (UniProt O95747)", "assay": "Binding affinity to wild-type human full length OSR1 (M1 to S527 residues) expressed in mammalian expression system assessed as residual binding level at 1 uM by Kinomescan method relative to control", "procedure,_shortened": "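Active-site-directed competition binding panel (KinomeScan) covering 468 kinases. Test agent was screened at 1 μM. The read-out is the remaining kinase signal expressed relative to a DMSO control. Scores above 35%, taken as weak binding, were not reported.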"}, "[15]": {"molecular_target": "Serine/threonine-protein kinase haspin (Homo sapiens) (UniProt Q8TF76)", "assay": "Binding affinity to wild-type human partial length HASPIN (I452 to K798 residues) expressed in mammalian expression system assessed as residual binding level at 1 uM by Kinomescan method relative to control"}, "[16]": {"test_system": "Tyrosine-protein kinase ABL1 (Homo sapiens), P00519 [Y253F]", "assay": "Binding affinity to human phosphorylated ABL1 Y253F mutant (S229 to K512 residues) expressed in mammalian expression system assessed as residual binding level at 1 uM by Kinomescan method relative to control", "procedure,_shortened": "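Active-site-directed KinomeScan competition binding panel covering 468 kinases, compound tested at 1 μM. Each readout is the kinase signal remaining with compound, expressed as a percentage of the DMSO control. […]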"}, "[17]": {"molecular_target": "Hepatocyte growth factor receptor (Homo sapiens) (UniProt P08581)", "assay": "Binding affinity to wild-type human partial length MET (D1010 to S1367 residues) expressed in bacterial expression system assessed as residual binding level at 1 uM by Kinomescan method relative to control"}, "[18]": {"molecular_target": "Mitogen-activated protein kinase kinase kinase 7 (Homo sapiens) (UniProt O43318)", "assay": "Binding affinity to wild-type human partial length TAK1 (M1 to Q303 residues) expressed in mammalian expression system assessed as residual binding level at 1 uM by Kinomescan method relative to control", "procedure,_shortened": "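Active site-directed competition binding panel (KinomeScan, 468 kinases). Test compound at 1 μM. Read-out is kinase binding remaining versus DMSO control, expressed as percent of control. Scores above 35% are treated as weak binding.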"}}, "note": "Calls of active or inactive are those of the source. No cut-off for these calls is given here."}
{"smiles": "C=CC(=O)Nc1ccccc1Nc1nc(Nc2ccc(N3CCN(C)CC3)cc2)ncc1C(=O)Nc1c(C)cccc1Cl", "values": [{"measurement": "Activity", "setting": "[1]", "value": 100, "unit": "%"}, {"measurement": "Activity", "setting": "[2]", "value": 1, "unit": "%"}, {"measurement": "Activity", "setting": "[3]", "value": 100, "unit": "%"}, {"measurement": "Activity", "setting": "[4]", "value": 100, "unit": "%"}, {"measurement": "Activity", "setting": "[5]", "value": 29, "unit": "%"}, {"measurement": "Activity", "setting": "[6]", "value": 86, "unit": "%"}, {"measurement": "Activity", "setting": "[7]", "value": 100, "unit": "%"}, {"measurement": "Activity", "setting": "[8]", "value": 2, "unit": "%"}, {"measurement": "Activity", "setting": "[9]", "value": 100, "unit": "%"}, {"measurement": "inhibition", "setting": "[10]", "value": "inactive"}, {"measurement": "Activity", "setting": "[11]", "value": 88, "unit": "%"}, {"measurement": "Activity", "setting": "[12]", "value": 65, "unit": "%"}, {"measurement": "Activity", "setting": "[13]", "value": 83, "unit": "%"}, {"measurement": "Activity", "setting": "[14]", "value": 100, "unit": "%"}, {"measurement": "Activity", "setting": "[15]", "value": 100, "unit": "%"}, {"measurement": "Activity", "setting": "[16]", "value": 0.1, "unit": "%"}, {"measurement": "Activity", "setting": "[17]", "value": 100, "unit": "%"}, {"measurement": "Activity", "setting": "[18]", "value": 99, "unit": "%"}]}
